pIC50: −log10 of the molar value. Activity calls are given as the source filed them. The calls are words filed in the database; no cut-off is given here.
What was measured:
[1] = target: T1, Mast/stem cell growth factor receptor Kit (Homo sapiens, UniProt P10721); settings: GISTT1, 1 uM
[2] = target: T1, Mast/stem cell growth factor receptor Kit; settings: 1 uM
[3] = target: T1, Mast/stem cell growth factor receptor Kit; settings: GISTT1, 1 uM; remark: listed apart in the source
[4] = target: T1, Mast/stem cell growth factor receptor Kit; settings: GISTT1, 1 uM; remark: listed apart in the source
[5] = Antiproliferative activity against human K562 cells measured after 72 hrs by CellTiter-Glo or CCK8 assay; assay type: functional; settings: K562, 72 h
[6] = target: T2, BCR/ABL p210 fusion protein (Homo sapiens, UniProt A1Z199); test: Inhibition of BCR/ABL p210 fusion protein mediated signaling pathways assessed as reduction in ERK phosphorylation at T202/Y204 in human K562 cells at 0.01 to 3 uM measured after 2 hrs by immunoblotting; assay type: cell-based
In short: (§1)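 After an ice-cold PBS wash, cells were lysed in RIPA buffer (50 mM Tris pH 8.0) with protease and phosphatase inhibitors, and protein was quantified by BCA. Lysates were run on SDS-PAGE, transferred to PVDF and blocked in 5% milk/TBST. Phospho- and total proteins were probed by immunoblot with ECL detection; β-actin served as loading control.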

[7] = target: Tyrosine-protein kinase Lck (Homo sapiens, UniProt P06239); settings: BaF3
[8] = target: T1, Mast/stem cell growth factor receptor Kit; test: Inhibition of c-KIT mediated signaling pathways assessed as reduction in Stat3/5 phosphorylation at Y705/Y694 in human GISTT1 cells at 0.03 to 10 uM measured after 2 hrs by immunoblotting; assay type: cell-based
In short: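 GIST-T1 cells treated with DMSO or serially diluted compound for 2 h. Cells lysed in RIPA buffer with protease/phosphatase inhibitors, protein quantified by BCA, SDS-PAGE, PVDF transfer, milk block, primary/secondary antibodies, ECL detection; beta-actin loading control.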

[9] = target: Discoidin domain-containing receptor 2 (Homo sapiens, UniProt Q16832); test: Inhibition of recombinant His-tagged human DDR2 cytoplasmic domain expressed in baculovirus expression system measured after 1 hr by FRET based Z'Lyte assay
In short: (§2)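 Z'-LYTE FRET biochemical kinase assay run by Invitrogen on selected kinases identified from binding profiling; IC50 from dose-response.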

[10] = target: Tyrosine-protein kinase Blk (Homo sapiens, UniProt P51451); test: Inhibition of full length recombinant His-tagged human BLK cytoplasmic domain expressed in baculovirus expression system assessed as residual activity at 1 uM measured after 1 hr by FRET based Z'Lyte assay relative to control
[11] = target: T2, BCR/ABL p210 fusion protein; test: Inhibition of BCR/ABL p210 fusion protein mediated signaling pathways assessed as reduction in CrkL phosphorylation at Y207 in human KU812 cells at 0.01 to 3 uM measured after 2 hrs by immunoblotting; assay type: cell-based
In short: as §1

[12] = target: T1, Mast/stem cell growth factor receptor Kit; test: Inhibition of c-KIT mediated signaling pathways assessed as reduction in AKT phosphorylation at S473 in human GISTT1 cells at 0.03 to 10 uM measured after 2 hrs by immunoblotting; assay type: cell-based
In short: as §1

[13] = target: T1, Mast/stem cell growth factor receptor Kit; settings: BaF3
K562 = test: Anticancer activity against human K562 cells xenografted in nu/nu mouse assessed as reduction in tumor progression administered daily via oral gavage measured 28 days post compound treatment; assay type: functional, cell-based
In short: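 Female nu/nu mice received ten million K562 cells subcutaneously in the right flank, in PBS mixed 1:1 with Matrigel. Daily oral gavage began at 200-400 mm³ tumor size, with 4 or 5 mice per group. Dosing was 25, 50 or 100 mg/kg/d or vehicle (0.5% methylcellulose/0.4% Tween80) for 28 days. Body weight and tumor size were normalized to initial values, and final tumor weight was recorded. Data are mean ± SEM.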

[14] = target: Macrophage colony-stimulating factor 1 receptor (Homo sapiens, UniProt P07333); test: Inhibition of recombinant His-tagged human CSF1R cytoplasmic domain expressed in baculovirus expression system measured after 1 hr by FRET based Z'Lyte assay
In short: as §2

BaF3 [15] = test: Inhibition of BCR/ABL p210 fusion protein M356T mutant (unknown origin) expressed in BAF3 cells assessed as growth inhibition measured after 72 hrs by CellTiter-Glo or CCK8 assay; assay type: cell-based; settings: Homo sapiens
In short: (§3)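 BaF3 lines were made by retroviral transduction with kinase-fusion MSCV vectors packaged in HEK293T cells. Cells were selected with puromycin for 48 h, then selected again without IL-3 so growth depends on the introduced kinase. […] They were seeded at 1 to 2.5×10^4 cells/mL with compound dilutions and incubated 72 h. Viability was read by CellTiter-Glo luminescence or CCK-8 absorbance (450/655 nm), normalized to DMSO control; GI50 was curve-fitted from triplicate tests.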

[16] = target: T1, Mast/stem cell growth factor receptor Kit; test: Inhibition of c-KIT mediated signaling pathways assessed as reduction in S6K phosphorylation at T389 in human GIST882 cells at 0.03 to 10 uM measured after 2 hrs by immunoblotting; assay type: cell-based
In short: as §1

BaF3 [17] = test: Inhibition of BCR/ABL p210 fusion protein F317I mutant (unknown origin) expressed in BAF3 cells assessed as growth inhibition measured after 72 hrs by CellTiter-Glo or CCK8 assay; assay type: cell-based; settings: Homo sapiens
In short: as §3

[18] = Half life in Sprague-Dawley rat at 1 mg/kg, iv; assay type: ADME, organism-based; settings: in vivo
In short: (§4)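 Male Sprague-Dawley rats aged six to eight weeks were fasted overnight and then dosed iv or orally. Blood (~0.2 mL) was drawn from the jugular vein into heparin and kept on ice. Sampling was at 1 min to 8 h for iv and 5 min to 24 h for oral. Plasma was separated by centrifugation at 2-8 °C and stored at -80 °C until analysis.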

[19] = Cell cycle arrest in human GISTT1 cells assessed as accumulation at G0/G1 phase at 0.3 uM after 24 hrs by propidium iodide/RNase staining based flow cytometry; assay type: functional
In short: (§5)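 Cells were exposed to serially diluted compound, then fixed in cold 70% ethanol overnight at -20 °C. They were stained with PI/RNase buffer for DNA-content cell-cycle analysis.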

[20] = Cell cycle arrest in human MEG01 cells assessed as accumulation at G0/G1 phase at 0.3 uM after 24 hrs by propidium iodide/RNase staining based flow cytometry; assay type: functional; settings: MEG-01
In short: as §5

[21] = AUC (0 to infinity) in Sprague-Dawley rat at 1 mg/kg, iv; assay type: ADME, organism-based; parameters: dose 1 mg/kg, route intravenous, time infinity; settings: in vivo
In short: as §4

[22] = target: Epithelial discoidin domain-containing receptor 1 (Homo sapiens, UniProt Q08345); test: Inhibition of human GST-tagged DDR1 cytoplasmic domain expressed in baculovirus expression system measured after 1 hr by FRET based Z'Lyte assay
In short: as §2

[23] = target: T1, Mast/stem cell growth factor receptor Kit; test: Inhibition of c-KIT mediated signaling pathways assessed as reduction in AKT phosphorylation at S473 in human GIST882 cells at 0.03 to 10 uM measured after 2 hrs by immunoblotting; assay type: cell-based
In short: as §1

BaF3 [24] = test: Inhibition of BCR/ABL p210 fusion protein T315I mutant (unknown origin) expressed in BAF3 cells assessed as growth inhibition measured after 72 hrs by CellTiter-Glo or CCK8 assay; assay type: cell-based; settings: Homo sapiens
In short: as §3

T1 sequence (P10721 whole entry): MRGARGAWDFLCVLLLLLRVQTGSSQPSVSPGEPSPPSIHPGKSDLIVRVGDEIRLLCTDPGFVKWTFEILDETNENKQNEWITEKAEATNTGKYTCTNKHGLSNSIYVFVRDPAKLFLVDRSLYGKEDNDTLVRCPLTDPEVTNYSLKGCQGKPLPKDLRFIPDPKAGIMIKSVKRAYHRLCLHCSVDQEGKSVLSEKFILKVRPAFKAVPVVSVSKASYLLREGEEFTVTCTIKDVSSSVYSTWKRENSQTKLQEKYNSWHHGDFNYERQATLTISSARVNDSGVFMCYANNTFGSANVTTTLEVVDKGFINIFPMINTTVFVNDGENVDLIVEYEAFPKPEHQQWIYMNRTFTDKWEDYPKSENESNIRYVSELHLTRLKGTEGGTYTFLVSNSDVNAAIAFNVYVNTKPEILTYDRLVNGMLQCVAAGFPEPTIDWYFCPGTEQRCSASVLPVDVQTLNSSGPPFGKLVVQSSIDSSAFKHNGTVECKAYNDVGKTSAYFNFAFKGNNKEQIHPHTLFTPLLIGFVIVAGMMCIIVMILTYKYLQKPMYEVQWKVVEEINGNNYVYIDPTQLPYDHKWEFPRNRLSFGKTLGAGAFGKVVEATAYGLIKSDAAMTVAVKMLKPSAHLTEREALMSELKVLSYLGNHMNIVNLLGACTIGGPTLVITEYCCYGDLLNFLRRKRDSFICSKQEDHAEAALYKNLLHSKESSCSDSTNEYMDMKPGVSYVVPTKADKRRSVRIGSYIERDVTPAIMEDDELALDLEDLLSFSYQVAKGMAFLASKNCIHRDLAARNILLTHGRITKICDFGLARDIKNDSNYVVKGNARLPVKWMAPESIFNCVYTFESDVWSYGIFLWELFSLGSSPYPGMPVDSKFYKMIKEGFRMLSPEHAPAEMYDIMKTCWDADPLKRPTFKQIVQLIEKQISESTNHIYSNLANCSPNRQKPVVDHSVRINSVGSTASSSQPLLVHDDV
T2 sequence (A1Z199 1-97): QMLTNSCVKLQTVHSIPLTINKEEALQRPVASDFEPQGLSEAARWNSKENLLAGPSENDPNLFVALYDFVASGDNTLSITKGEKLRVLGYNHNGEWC
Sequence of Epithelial discoidin domain-containing receptor 1 (Q08345 whole entry, the tested form may be a part): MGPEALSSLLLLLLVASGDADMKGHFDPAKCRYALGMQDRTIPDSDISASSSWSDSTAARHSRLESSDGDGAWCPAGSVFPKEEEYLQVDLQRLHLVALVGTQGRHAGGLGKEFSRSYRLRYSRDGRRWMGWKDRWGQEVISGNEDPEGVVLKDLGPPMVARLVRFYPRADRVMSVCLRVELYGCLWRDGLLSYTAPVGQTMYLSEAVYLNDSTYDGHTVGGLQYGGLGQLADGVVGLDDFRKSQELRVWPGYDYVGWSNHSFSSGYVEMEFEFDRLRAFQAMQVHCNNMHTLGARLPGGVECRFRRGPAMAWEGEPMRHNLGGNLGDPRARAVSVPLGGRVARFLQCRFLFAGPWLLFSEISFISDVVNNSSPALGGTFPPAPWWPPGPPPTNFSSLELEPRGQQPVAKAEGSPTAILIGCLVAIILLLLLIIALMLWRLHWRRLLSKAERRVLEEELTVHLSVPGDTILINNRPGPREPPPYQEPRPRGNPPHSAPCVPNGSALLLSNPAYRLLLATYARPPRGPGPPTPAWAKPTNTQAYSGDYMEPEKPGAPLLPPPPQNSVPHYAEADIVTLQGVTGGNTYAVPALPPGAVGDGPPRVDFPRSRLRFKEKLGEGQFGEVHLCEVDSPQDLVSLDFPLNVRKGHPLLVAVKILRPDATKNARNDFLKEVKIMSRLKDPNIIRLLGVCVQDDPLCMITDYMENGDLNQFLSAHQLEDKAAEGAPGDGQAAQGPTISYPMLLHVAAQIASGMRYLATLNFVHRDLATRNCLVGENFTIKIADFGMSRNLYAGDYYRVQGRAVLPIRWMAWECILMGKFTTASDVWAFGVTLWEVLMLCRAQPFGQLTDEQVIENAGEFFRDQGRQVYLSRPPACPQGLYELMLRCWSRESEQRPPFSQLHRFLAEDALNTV
Sequence of Tyrosine-protein kinase Blk (P51451 2-505 limits assumed): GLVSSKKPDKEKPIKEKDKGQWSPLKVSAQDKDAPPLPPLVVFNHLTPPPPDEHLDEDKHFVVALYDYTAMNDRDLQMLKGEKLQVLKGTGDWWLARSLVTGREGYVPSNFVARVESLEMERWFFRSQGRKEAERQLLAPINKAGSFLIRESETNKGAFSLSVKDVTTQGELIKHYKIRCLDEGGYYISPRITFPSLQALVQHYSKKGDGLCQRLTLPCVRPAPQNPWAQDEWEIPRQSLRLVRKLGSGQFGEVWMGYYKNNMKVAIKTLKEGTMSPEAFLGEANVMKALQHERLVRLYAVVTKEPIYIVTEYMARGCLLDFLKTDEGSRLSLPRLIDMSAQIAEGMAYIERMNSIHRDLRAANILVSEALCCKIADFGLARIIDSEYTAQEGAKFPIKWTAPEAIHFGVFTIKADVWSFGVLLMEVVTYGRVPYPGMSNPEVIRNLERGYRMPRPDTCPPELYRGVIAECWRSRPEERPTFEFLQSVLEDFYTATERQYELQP
Sequence of Discoidin domain-containing receptor 2 (Q16832 whole entry, the tested form may be a part): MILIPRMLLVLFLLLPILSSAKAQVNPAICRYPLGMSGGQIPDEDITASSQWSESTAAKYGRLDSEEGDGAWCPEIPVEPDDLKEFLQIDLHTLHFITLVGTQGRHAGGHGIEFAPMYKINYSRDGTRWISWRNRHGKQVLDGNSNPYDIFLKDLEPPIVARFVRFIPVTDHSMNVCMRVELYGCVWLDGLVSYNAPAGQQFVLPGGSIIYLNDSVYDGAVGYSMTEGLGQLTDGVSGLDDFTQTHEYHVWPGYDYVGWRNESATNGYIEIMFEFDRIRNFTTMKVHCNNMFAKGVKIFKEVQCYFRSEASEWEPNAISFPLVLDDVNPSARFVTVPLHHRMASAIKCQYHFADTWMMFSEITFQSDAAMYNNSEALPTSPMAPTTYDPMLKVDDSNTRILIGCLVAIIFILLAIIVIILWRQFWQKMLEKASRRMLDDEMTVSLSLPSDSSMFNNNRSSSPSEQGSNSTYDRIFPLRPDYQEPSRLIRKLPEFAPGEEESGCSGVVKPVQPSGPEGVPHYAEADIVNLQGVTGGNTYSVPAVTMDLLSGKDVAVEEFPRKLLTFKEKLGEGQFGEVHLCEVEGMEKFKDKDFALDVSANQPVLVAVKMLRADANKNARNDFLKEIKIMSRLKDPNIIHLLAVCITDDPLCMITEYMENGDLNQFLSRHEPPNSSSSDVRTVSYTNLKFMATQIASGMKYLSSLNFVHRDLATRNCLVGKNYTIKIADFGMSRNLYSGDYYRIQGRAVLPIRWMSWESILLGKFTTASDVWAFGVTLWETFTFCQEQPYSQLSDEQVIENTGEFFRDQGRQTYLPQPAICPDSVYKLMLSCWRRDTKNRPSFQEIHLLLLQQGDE
Sequence of Tyrosine-protein kinase Lck (P06239 2-509 limits assumed): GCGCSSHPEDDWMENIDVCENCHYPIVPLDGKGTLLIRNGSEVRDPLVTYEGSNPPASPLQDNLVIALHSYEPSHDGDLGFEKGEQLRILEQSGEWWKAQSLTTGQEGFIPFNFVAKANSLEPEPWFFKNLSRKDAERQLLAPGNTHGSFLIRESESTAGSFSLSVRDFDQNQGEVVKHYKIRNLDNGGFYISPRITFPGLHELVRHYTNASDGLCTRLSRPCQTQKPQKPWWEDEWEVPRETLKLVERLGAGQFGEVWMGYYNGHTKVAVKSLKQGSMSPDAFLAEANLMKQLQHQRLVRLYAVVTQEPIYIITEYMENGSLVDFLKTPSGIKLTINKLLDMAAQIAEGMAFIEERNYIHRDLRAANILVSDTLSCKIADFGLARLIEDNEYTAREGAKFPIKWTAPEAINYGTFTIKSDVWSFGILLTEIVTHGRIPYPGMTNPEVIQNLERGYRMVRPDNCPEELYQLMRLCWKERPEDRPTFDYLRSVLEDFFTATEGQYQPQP
Sequence of Macrophage colony-stimulating factor 1 receptor (P07333 whole entry, the tested form may be a part): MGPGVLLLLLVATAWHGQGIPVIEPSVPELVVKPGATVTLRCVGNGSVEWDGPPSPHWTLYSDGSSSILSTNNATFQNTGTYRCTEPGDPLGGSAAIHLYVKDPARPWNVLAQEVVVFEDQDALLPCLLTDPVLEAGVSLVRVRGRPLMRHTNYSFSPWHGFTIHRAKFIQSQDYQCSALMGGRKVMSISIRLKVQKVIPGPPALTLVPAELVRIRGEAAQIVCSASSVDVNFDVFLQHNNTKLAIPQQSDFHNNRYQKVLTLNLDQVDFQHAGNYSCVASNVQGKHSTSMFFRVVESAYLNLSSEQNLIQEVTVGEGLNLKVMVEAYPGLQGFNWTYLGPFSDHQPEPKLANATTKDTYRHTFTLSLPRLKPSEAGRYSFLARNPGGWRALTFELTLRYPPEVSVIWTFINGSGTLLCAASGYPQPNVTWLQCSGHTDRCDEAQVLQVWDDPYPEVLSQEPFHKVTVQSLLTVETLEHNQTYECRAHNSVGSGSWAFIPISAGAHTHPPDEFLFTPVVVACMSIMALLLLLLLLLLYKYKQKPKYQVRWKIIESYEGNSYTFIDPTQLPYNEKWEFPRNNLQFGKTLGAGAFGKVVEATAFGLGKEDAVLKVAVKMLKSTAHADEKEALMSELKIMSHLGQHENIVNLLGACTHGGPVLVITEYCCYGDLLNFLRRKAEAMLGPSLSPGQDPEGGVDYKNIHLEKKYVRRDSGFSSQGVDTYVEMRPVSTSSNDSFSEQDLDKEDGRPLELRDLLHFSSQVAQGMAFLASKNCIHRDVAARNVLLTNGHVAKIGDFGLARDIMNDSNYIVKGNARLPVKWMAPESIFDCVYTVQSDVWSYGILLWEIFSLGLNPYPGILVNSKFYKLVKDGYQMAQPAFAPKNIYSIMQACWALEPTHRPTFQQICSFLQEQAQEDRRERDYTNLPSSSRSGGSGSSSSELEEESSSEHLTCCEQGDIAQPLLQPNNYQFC

In the case of Cc1ccc(NC(=O)c2ccc(CN3CCN(C)CC3)cc2)cc1Nc1nccc(-c2cccnc2)n1 [IMATINIB], the inhibition [1] was “Active”, the inhibition [2] was “Active” and the inhibition [3] was “Active”. The inhibition [4] was “Active”.

With Cc1ccc(C(=O)N2CCC(Oc3cc(NC(=O)c4ccc(CN5CCN(C)CC5)c(C(F)(F)F)c4)ccc3C)CC2)cn1 the GI50 [5] was 27 nM, the inhibition [6] was “Active” and the GI50 [7] was 386 nM. For the same compound, the inhibition [8] was “Active”, the pIC50 [9] was 6.49 and the Activity [10] was 0.45%. The inhibition [11] was “Active”, the inhibition [12] was “Active” and the GI50 [13] was 149 nM. The TGI (K562) was “Dose-dependent effect”, the pIC50 [14] was 6.64 and the GI50 (BaF3 [15]) was 270 nM. For the same compound, the inhibition [16] was “Active”, the GI50 (BaF3 [17]) was 490 nM and the half-life [18] was 2.47 h. For the same compound, the Activity [19] was “Active”, the Activity [20] was “Active” and the AUC(0-inf) [21] was 558 ng·h/mL. For the same compound, the pIC50 [22] was 6.94, the inhibition [23] was “Active” and the GI50 (BaF3 [24]) was greater than 10000 nM.

Reference: ChEMBL document CHEMBL3877303 (J Med Chem, 2017)
